Assay results gathered from unrelated publications.
Lines come from different studies, so protocols differ.
Target: Interleukin-1 receptor-associated kinase 4 (IRAK4, Homo sapiens, UniProt Q9NWZ3)
One construct used (Q9NWZ3 1-460): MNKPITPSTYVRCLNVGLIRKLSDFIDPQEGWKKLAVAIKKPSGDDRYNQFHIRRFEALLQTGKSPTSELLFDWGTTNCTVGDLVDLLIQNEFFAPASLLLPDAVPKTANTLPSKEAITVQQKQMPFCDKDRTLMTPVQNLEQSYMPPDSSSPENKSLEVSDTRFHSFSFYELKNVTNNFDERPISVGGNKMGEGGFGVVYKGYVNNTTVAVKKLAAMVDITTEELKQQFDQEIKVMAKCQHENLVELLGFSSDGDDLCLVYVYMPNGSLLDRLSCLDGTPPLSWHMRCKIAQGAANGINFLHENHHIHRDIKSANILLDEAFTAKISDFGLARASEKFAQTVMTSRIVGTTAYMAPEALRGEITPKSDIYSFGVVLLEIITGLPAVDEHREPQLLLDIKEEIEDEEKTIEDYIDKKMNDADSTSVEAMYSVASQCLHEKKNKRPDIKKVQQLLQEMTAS

Cc1ccc(C(=O)Nc2ccc(CN3CCN(C)CC3)c(C(F)(F)F)c2)cc1C#Cc1cnc2cccnn12
remaining activity (enzyme activity; inhibitor; 23.5 nM): 91%

CSc1nc(C)c(-c2ccnc(Nc3ccc(N4CCOCC4)cc3)c2)[nH]1
inhibition (enzyme activity; inhibitor; 10 µM): 45.8%

c1ccc(N2CCN(Cc3nc4ccccc4[nH]3)CC2)nc1
remaining binding (binding; competition with immobilised ligand; 1 µM): 100%

CC(C)(C)c1nc2c(s1)c1nc(N)ncc1c1ccc(NS(=O)(=O)c3c(F)cccc3F)c(F)c12
remaining activity (enzyme activity; inhibitor; radiometric; 1 µM): 90%

Nc1cnc(N2CCc3cc(S(=O)(=O)Nc4c(F)cc(Cl)cc4F)cc(N4CCCC4=O)c32)nc1
remaining binding (cell-free assay; competition with immobilised ligand; 1 µM): 100%

CS(=O)(=O)Nc1cccc(-c2csc(NC(=O)CSc3nc4nccnc4c(=O)n3CCc3ccccc3)n2)c1
inhibition (enzyme activity; inhibitor; 10 µM): 7%

Oc1cccc(-c2nc(N3CCOCC3)c3oc4ncccc4c3n2)c1
remaining activity (enzyme activity; inhibitor; 10 µM): 119%

FC(F)(F)Oc1cccc(-c2cnc3ccc(-c4ccncc4)nn23)c1
activity vs control (enzyme activity; inhibitor; radiometric; 1 µM): 12%

CC(C)(O)[C@H]1CC[C@H](Nc2ccc3ncc(-c4cccc(C(F)(F)F)c4)n3n2)CC1
remaining activity (enzyme activity; inhibitor; 1 µM): 64.2%

CNCc1ccccc1-c1csc([C@@H](C)Nc2nc(C)nc3cc(OC)c(OC)cc23)c1
remaining binding (cell-free assay; competition with immobilised ligand; 1 µM): 76%

COc1ccc(COc2ccc(Cc3cnc(N)nc3N)cc2OC)cc1
remaining signal (cell-free assay; 0.5 µM): 110%

C[C@H](c1cccc(C#N)c1)n1cc(Cl)cc(C(N)=O)c1=N
remaining binding (cell-free assay; competition with immobilised ligand; 1 µM): 82%

COc1cc2c(Nc3ccc(Br)cc3F)ncnc2cc1OCC1CCN(C)CC1
remaining signal (cell-free assay; 0.5 µM): 35.3%

N#CC1(c2ccccn2)CCN(Cc2cc(C(=O)N3CCCC3)c(=O)n3ccccc23)CC1
remaining binding (cell-free assay; competition with immobilised ligand; 1 µM): 100%

COc1cc2ncnc(Nc3ccc(Oc4ccccc4)cc3C)c2cc1OC
inhibition (enzyme activity; inhibitor; 1 µM): 0%

CC/C(=N\NC(=O)NCc1cccc(O)c1)c1ccc(O)c(C)c1O
inhibition (enzyme activity; inhibitor; 0.1 µM): -0.4%

Cc1ccc(NC(=O)c2ccc(C)c(C(F)(F)F)c2)cc1C#Cc1nn(C2CCC(O)CC2)c2ncnc(N)c12 (centres unmarked)
remaining signal (cell-free assay; 10 µM): 101%

CC1=C(C#N)C(c2ccc3c(c2)c(NC(=O)c2ccccc2C)nn3C)C(C#N)=C(C)N1
remaining binding (cell-free assay; competition with immobilised ligand; 1 µM): 7.5%

Nc1ncnc2occ(-c3ccc(NC(=O)Nc4cc(C(F)(F)F)ccc4F)cc3)c12
remaining signal (cell-free assay; inhibitor; 20 µM): 46%

CCC(=O)N[C@H]1CC[C@@H](C(=O)N(C)c2ccc(-c3nc4ccccc4o3)cc2)C1
remaining binding (cell-free assay; competition with immobilised ligand; 1 µM): 87%

N#CCCc1ccc2c(c1)-c1[nH]c3ccc([N+](=O)[O-])cc3c1CC(=O)N2
remaining signal (cell-free assay; 0.5 µM): 155%

CNc1cccc2cc(C(=O)Nc3ccc(C(=O)O)cc3)c(=O)[nH]c12
inhibition (enzyme activity; inhibitor; 10 µM): 7.7%

Cc1ccc(Nc2nccc(N(C)c3ccc4c(C)n(C)nc4c3)n2)cc1S(N)(=O)=O
remaining activity (enzyme activity; inhibitor; 0.5 µM): 98.4%

CCN(CC)CCNC(=O)c1c(C)[nH]c(/C=C2\C(=O)Nc3ccc(F)cc32)c1C
inhibition (enzyme activity; inhibitor; 0.3 µM): 28%

C[C@@]1(Cc2ccc(C#N)cc2)C(=O)N(c2cc(Cl)cc(Cl)c2)c2ncc(C(=O)NC3(c4nc(C5CCC5)no4)CC3)n21
remaining binding (cell-free assay; competition with immobilised ligand; 1 µM): 100%

O=C(Nc1cnn(-c2csc(C(=O)NC3COC3)c2)c1)Nc1c(F)cccc1Cl
remaining activity (enzyme activity; inhibitor; 5 µM): 97.8%

COc1cc(Nc2cnc(C#N)c(O[C@H](C)CN(C)C)n2)ncc1-c1cnn(C)c1
remaining activity (enzyme activity; inhibitor; radiometric; 10 µM): 25%

CN(C)C1CCN(CC#Cc2nn(C3CCCC3)c3nc(NCc4ccccc4)ncc23)C1 (centres unmarked)
inhibition (enzyme activity; inhibitor; FRET; 1 µM): 3%

O=C(Nc1cnn(-c2csc(C(=O)NC3COC3)c2)c1)Nc1ccccc1Cl
remaining activity (enzyme activity; inhibitor; 5 µM): 92.1%
